In general, MIC refers to the smallest concentration in the dilution series that meets the test's criterion for growth inhibition.

Values after ≈ are worked out from the molar mass of the structure shown.

The test system of assay [1] is Staphylococcus aureus. As to the kind of experiment: Antibacterial activity against methicillin resistant Staphylococcus aureus N315 assessed as reduction in bacterial cell viability incubated for 24 hrs by two fold serial dilution method. The assay is classed as functional. As to conditions: N315, 24 h. The gist of the method:
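MIC by two-fold serial dilution following CLSI, with chloromycin and norfloxacin as reference drugs.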

The next assay deals with Enterococcus faecalis. As to the kind of experiment: Antibacterial activity against Enterococcus faecalis assessed as reduction in bacterial cell viability incubated for 24 hrs by two fold serial dilution method. It counts as functional. The gist of the method: (§1)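 Broth two-fold serial dilution run to CLSI guidelines. Chloromycin, norfloxacin and fluconazole served as reference drugs.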

Assay [2] relates to Staphylococcus aureus. The experiment in a line: Antibacterial activity against Staphylococcus aureus assessed as reduction in bacterial cell viability incubated for 24 hrs by two fold serial dilution method. It counts as functional. The gist of the method:
as §1

Assay [3] deals with Staphylococcus aureus. The experiment in a line: Antibacterial activity against Staphylococcus aureus ATCC 25923 assessed as reduction in bacterial cell viability incubated for 24 hrs by two fold serial dilution method. It counts as functional. As to conditions: ATCC 25923, 24 h. The gist of the method: as §1
For assay [4], the system named is Staphylococcus aureus. The experiment in a line: Antibacterial activity against Staphylococcus aureus ATCC 29213 assessed as reduction in bacterial cell viability incubated for 24 hrs by two fold serial dilution method. It counts as functional. Particulars: ATCC 29213, 24 h. The gist of the method: as §1
The subject of another assay is Klebsiella pneumoniae. The experiment in a line: Antibacterial activity against Klebsiella pneumoniae assessed as reduction in bacterial cell viability incubated for 24 hrs by two fold serial dilution method. The assay is classed as functional. The gist of the method: as §1
The subject of assay [5] is Escherichia coli. As to the kind of experiment: Antibacterial activity against Escherichia coli ATCC 25922 assessed as reduction in bacterial cell viability incubated for 24 hrs by two fold serial dilution method. It counts as functional. Particulars: ATCC 25922, 24 h. The gist of the method:
as §1

Assay [6] concerns Escherichia coli. As to the kind of experiment: Antibacterial activity against Escherichia coli assessed as reduction in bacterial cell viability incubated for 24 hrs by two fold serial dilution method. It counts as functional. In a few lines: as §1
Assay [7] relates to Pseudomonas aeruginosa. The experiment in a line: Antibacterial activity against Pseudomonas aeruginosa assessed as reduction in bacterial cell viability incubated for 24 hrs by two fold serial dilution method. The assay is classed as functional. The gist of the method:
as §1

Assay [8] concerns Pseudomonas aeruginosa. The experiment in a line: Antibacterial activity against Pseudomonas aeruginosa ATCC 27853 assessed as reduction in bacterial cell viability incubated for 24 hrs by two fold serial dilution method. It counts as functional. As to conditions: ATCC 27853, 24 h. The gist of the method: as §1
In another assay the test system is Acinetobacter baumannii. The experiment in a line: Antibacterial activity against Acinetobacter baumannii assessed as reduction in bacterial cell viability incubated for 24 hrs by two fold serial dilution method. It counts as functional. In a few lines: as §1
The test system of assay [9] is Candida albicans. The experiment in a line: Antifungal activity against Candida albicans assessed as reduction in fungal cell viability incubated for 24 hrs by two fold serial dilution method. The assay is classed as functional. The gist of the method:
as §1

Assay [10] has as its system Candida albicans. The experiment in a line: Antifungal activity against Candida albicans ATCC 90023 assessed as reduction in fungal cell viability incubated for 24 hrs by two fold serial dilution method. As to conditions: ATCC 90023, 24 h. The assay is classed as functional. In a few lines:
as §1

Another assay deals with Candida tropicalis. As to the kind of experiment: Antifungal activity against Candida tropicalis assessed as reduction in fungal cell viability incubated for 24 hrs by two fold serial dilution method. The assay is classed as functional. The gist of the method:
as §1

The test system of a further assay is Aspergillus fumigatus. The experiment in a line: Antifungal activity against Aspergillus fumigatus assessed as reduction in fungal cell viability incubated for 24 hrs by two fold serial dilution method. It counts as functional. In a few lines:
as §1

Another assay has as its system Candida parapsilosis. As to the kind of experiment: Antifungal activity against Candida parapsilosis ATCC 22019 assessed as reduction in fungal cell viability incubated for 24 hrs by two fold serial dilution method. Particulars: Lodderomyces parapsilosis, ATCC 22019, 24 h.

In the case of `CCn1cc(-c2csc(N)n2)c(=O)c2cc(N3CCN(C/C(C)=N/OC)CC3)c(Cl)cc21`, the MIC with Staphylococcus aureus [1] was found to be 67 µM (≈ 31.8 µg/mL); in the assay with Enterococcus faecalis, 135 µM (≈ 64.1 µg/mL); with Staphylococcus aureus [2], 67 µM (≈ 31.8 µg/mL); in the assay on Staphylococcus aureus [3] it was 135 µM (≈ 64.1 µg/mL); in the assay with Staphylococcus aureus [4] it was 135 µM (≈ 64.1 µg/mL); with Klebsiella pneumoniae, 135 µM (≈ 64.1 µg/mL). The MIC in the assay on Escherichia coli [5] came to 269 µM (≈ 128 µg/mL); with Escherichia coli [6] it was 269 µM (≈ 128 µg/mL); in the assay with Pseudomonas aeruginosa [7], 269 µM (≈ 128 µg/mL); in the assay on Pseudomonas aeruginosa [8] it was 135 µM (≈ 64.1 µg/mL); in the assay with Acinetobacter baumannii it was 135 µM (≈ 64.1 µg/mL); in the assay on Candida albicans [9], 539 µM (≈ 256 µg/mL). Moreover, the MIC in the assay with Candida albicans [10] came to 269 µM (≈ 128 µg/mL); in the assay with Candida tropicalis it was 269 µM (≈ 128 µg/mL); in the assay on Aspergillus fumigatus, 269 µM (≈ 128 µg/mL); in the assay with Candida parapsilosis, 67 µM (≈ 31.8 µg/mL).
For `CCn1cc(-c2csc(N)n2)c(=O)c2cc(F)c(N3CCN(C/C(=N/OC)c4ccc(Cl)cc4)CC3)cc21`, the MIC in the assay with Staphylococcus aureus [1] came out at 29 µM (≈ 16.1 µg/mL); with Enterococcus faecalis, 115 µM (≈ 63.8 µg/mL); in the assay on Staphylococcus aureus [2] it was 231 µM (≈ 128 µg/mL); in the assay on Staphylococcus aureus [3], 58 µM (≈ 32.2 µg/mL); in the assay on Staphylococcus aureus [4], 231 µM (≈ 128 µg/mL); with Klebsiella pneumoniae, 231 µM (≈ 128 µg/mL). In addition, the MIC was found to be 461 µM (≈ 256 µg/mL) in the assay on Escherichia coli [5]; 231 µM (≈ 128 µg/mL) in the assay with Escherichia coli [6]; 231 µM (≈ 128 µg/mL) in the assay with Pseudomonas aeruginosa [7]; 58 µM (≈ 32.2 µg/mL) with Pseudomonas aeruginosa [8]; 115 µM (≈ 63.8 µg/mL) in the assay with Acinetobacter baumannii; 231 µM (≈ 128 µg/mL) with Candida albicans [9]. Moreover, the MIC in the assay on Candida albicans [10] came out at 463 µM (≈ 257 µg/mL); in the assay with Candida tropicalis, 115 µM (≈ 63.8 µg/mL); with Aspergillus fumigatus, 461 µM (≈ 256 µg/mL); with Candida parapsilosis, 115 µM (≈ 63.8 µg/mL).
As for `CCn1cc(-c2csc(N)n2)c(=O)c2cc(N3CCN(C/C(=N/OC)c4ccc(Cl)cc4)CC3)c(Cl)cc21`, the minimal inhibitory concentration (MIC) worked out at 224 µM (≈ 128 µg/mL) with Staphylococcus aureus [1]; 448 µM (≈ 256 µg/mL) in the assay with Enterococcus faecalis; 224 µM (≈ 128 µg/mL) in the assay on Staphylococcus aureus [2]; 224 µM (≈ 128 µg/mL) in the assay on Staphylococcus aureus [3]; 224 µM (≈ 128 µg/mL) in the assay on Staphylococcus aureus [4]; 448 µM (≈ 256 µg/mL) with Klebsiella pneumoniae. Besides, the minimum inhibitory concentration (MIC) with Escherichia coli [5], with Escherichia coli [6], with Pseudomonas aeruginosa [7], in the assay with Pseudomonas aeruginosa [8], in the assay on Acinetobacter baumannii and in the assay on Candida albicans [9] was 448 µM (≈ 256 µg/mL) each time. Also, the minimum inhibitory concentration (MIC) worked out at 224 µM (≈ 128 µg/mL) in the assay on Candida albicans [10], 448 µM (≈ 256 µg/mL) in the assay with Candida tropicalis, 448 µM (≈ 256 µg/mL) in the assay with Aspergillus fumigatus and 448 µM (≈ 256 µg/mL) in the assay on Candida parapsilosis.
With `CCn1cc(-c2csc(N)n2)c(=O)c2cc(N3CCN(C/C(=N/OC)c4ccc(F)cc4)CC3)c(Cl)cc21`, the MIC with Staphylococcus aureus [1] was 14 µM (≈ 7.77 µg/mL); with Enterococcus faecalis, 58 µM (≈ 32.2 µg/mL); in the assay on Staphylococcus aureus [2], 29 µM (≈ 16.1 µg/mL); in the assay on Staphylococcus aureus [3] it was 58 µM (≈ 32.2 µg/mL); in the assay on Staphylococcus aureus [4], 58 µM (≈ 32.2 µg/mL); in the assay on Klebsiella pneumoniae it was 231 µM (≈ 128 µg/mL). In addition, the MIC with Escherichia coli [5] was 58 µM (≈ 32.2 µg/mL); in the assay with Escherichia coli [6], 14 µM (≈ 7.77 µg/mL); with Pseudomonas aeruginosa [7] it was 461 µM (≈ 256 µg/mL); in the assay on Pseudomonas aeruginosa [8], 58 µM (≈ 32.2 µg/mL); in the assay with Acinetobacter baumannii it was 115 µM (≈ 63.8 µg/mL); with Candida albicans [9], 231 µM (≈ 128 µg/mL). The MIC came to 58 µM (≈ 32.2 µg/mL) in the assay with Candida albicans [10], 58 µM (≈ 32.2 µg/mL) with Candida tropicalis, 29 µM (≈ 16.1 µg/mL) with Aspergillus fumigatus and 58 µM (≈ 32.2 µg/mL) with Candida parapsilosis.
As for `CCn1cc(-c2csc(N)n2)c(=O)c2cc(F)c(N3CCN(C/C(=N/OC)c4ccc(F)cc4F)CC3)cc21`, the MIC in the assay on Staphylococcus aureus [1] is 230 µM (≈ 128 µg/mL); in the assay with Enterococcus faecalis, 460 µM (≈ 256 µg/mL); with Staphylococcus aureus [2], 460 µM (≈ 256 µg/mL); in the assay on Staphylococcus aureus [3], 460 µM (≈ 256 µg/mL); in the assay with Staphylococcus aureus [4], 460 µM (≈ 256 µg/mL); in the assay with Klebsiella pneumoniae, 460 µM (≈ 256 µg/mL). Further, the minimum inhibitory concentration (MIC) in the assay on Escherichia coli [5] worked out at 460 µM (≈ 256 µg/mL); in the assay on Escherichia coli [6] it was 460 µM (≈ 256 µg/mL); in the assay on Pseudomonas aeruginosa [7], 460 µM (≈ 256 µg/mL); with Pseudomonas aeruginosa [8] it was 460 µM (≈ 256 µg/mL); with Acinetobacter baumannii it was 460 µM (≈ 256 µg/mL); in the assay on Candida albicans [9], 920 µM (≈ 512 µg/mL). Moreover, the MIC stood at 460 µM (≈ 256 µg/mL) in the assay on Candida albicans [10], 460 µM (≈ 256 µg/mL) in the assay on Candida tropicalis, 460 µM (≈ 256 µg/mL) in the assay with Aspergillus fumigatus and 920 µM (≈ 512 µg/mL) in the assay with Candida parapsilosis.
On to `CCn1cc(-c2csc(N)n2)c(=O)c2cc(F)c(N3CCN(C/C(C)=N/OCc4ccc(Cl)cc4Cl)CC3)cc21`, for which the MIC in the assay on Staphylococcus aureus [1] amounted to 424 µM (≈ 256 µg/mL); with Enterococcus faecalis, 424 µM (≈ 256 µg/mL); in the assay on Staphylococcus aureus [2], 848 µM (≈ 512 µg/mL); in the assay with Staphylococcus aureus [3], 848 µM (≈ 512 µg/mL); in the assay with Staphylococcus aureus [4] it was 848 µM (≈ 512 µg/mL); in the assay on Klebsiella pneumoniae, 848 µM (≈ 512 µg/mL). The minimum inhibitory concentration (MIC) in the assay with Escherichia coli [5] is 848 µM (≈ 512 µg/mL); in the assay with Escherichia coli [6], 424 µM (≈ 256 µg/mL); in the assay on Pseudomonas aeruginosa [7] it was 848 µM (≈ 512 µg/mL); in the assay with Pseudomonas aeruginosa [8], 848 µM (≈ 512 µg/mL); with Acinetobacter baumannii, 848 µM (≈ 512 µg/mL); with Candida albicans [9] it was 848 µM (≈ 512 µg/mL). For the same compound, the MIC worked out at 106 µM (≈ 64 µg/mL) in the assay on Candida albicans [10], 424 µM (≈ 256 µg/mL) with Candida tropicalis, 424 µM (≈ 256 µg/mL) with Aspergillus fumigatus and 848 µM (≈ 512 µg/mL) in the assay on Candida parapsilosis.
Consider `CCn1cc(-c2csc(N)n2)c(=O)c2cc(F)c(N3CCN(C/C(=N/OC)c4ccc(Cl)cc4Cl)CC3)cc21`, for which the MIC in the assay on Staphylococcus aureus [1] was 434 µM (≈ 256 µg/mL); in the assay with Enterococcus faecalis, 434 µM (≈ 256 µg/mL); with Staphylococcus aureus [2], 217 µM (≈ 128 µg/mL); with Staphylococcus aureus [3], 54 µM (≈ 31.8 µg/mL); in the assay on Staphylococcus aureus [4] it was 217 µM (≈ 128 µg/mL); with Klebsiella pneumoniae, 217 µM (≈ 128 µg/mL). In addition, the minimal inhibitory concentration (MIC) was 869 µM (≈ 512 µg/mL) with Escherichia coli [5]; 109 µM (≈ 64.3 µg/mL) with Escherichia coli [6]; 217 µM (≈ 128 µg/mL) in the assay on Pseudomonas aeruginosa [7]; 217 µM (≈ 128 µg/mL) in the assay on Pseudomonas aeruginosa [8]; 54 µM (≈ 31.8 µg/mL) in the assay with Acinetobacter baumannii; 434 µM (≈ 256 µg/mL) with Candida albicans [9]. The MIC amounted to 217 µM (≈ 128 µg/mL) in the assay with Candida albicans [10], 54 µM (≈ 31.8 µg/mL) with Candida tropicalis, 434 µM (≈ 256 µg/mL) in the assay with Aspergillus fumigatus and 217 µM (≈ 128 µg/mL) in the assay with Candida parapsilosis.
